# DAGLB inhibitor: DAGLB lipase inhibitors, primary screen, biochemical, fluorescence, HTS; Diacylglycerol lipase-beta (Homo sapiens), Q8NCG7; HEK293T DAGLB membrane lysate, EnzChek fluorogenic substrate; inhibition, % at 5.17 µM; 340,000 tested, 0.059% active; in the data active = inhibition above about 34%;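 also: 0% = enzyme with vehicle and 100% = wells lacking enzyme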
# MT1-MMP act inh: blockers of MT1-MMP proenzyme processing, primary screen, HT1080 RFP-PRO-GFP cells, GFP/RFP fluorescence | 360,000 tested, 0.061% active | GFP/RFP ratio change, % at 20 µM | AID 651647, 2012 | Matrix metalloproteinase-14 (Homo sapiens), P50281 | GFP/RFP ratio fluorescence, overnight; percent of plate control window, DMSO zero;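 active = GFP/RFP ratio change of at least 30% with cell ATP level not reduced by more than half and red fluorescence within 50% of control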
#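 Assay system: HT1080 RFP-PRO-GFP cells | Dosing: 20 µM single dose, 1% DMSO | Incubation: Cells overnight before dosing, compound overnight, 37 °C, 5% CO2 | Evaluation: GFP/RFP fluorescence ratio | Control set: DMSO-only wells and HT1080 RFP-L50D-GFP cell wells as references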
# TMEM16A inh: TMEM16A chloride channel inhibitors, primary screen, cell-based, HTS. Anoctamin-1 (Mus musculus), Q8BHY3. HEK293 TMEM16A/YFP iodide influx fluorescence, ionomycin. normalized B-score (activity score, 25-100; higher = stronger inhibition) at 10 µM. 310,000 tested, 1.2% active. AID 588511, 2011;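 active = ratio plate-corrected score three or more library SD toward inhibition, starting fluorescence score within five deviations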;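 also: score derived from kinetic fluorescence span divided by baseline fluorescence per well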
# ANO1 activ: TMEM16A chloride channel activators or potentiators, primary screen, cell-based, HTS | HEK293 TMEM16A/YFP-H148Q/I152L, iodide quench fluorescence; stronger effect = lower value | B-score at 10 µM | 340,000 tested, 0.3% active;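 active = fluorescence-ratio B-score plate-corrected deviation score at least 3 library SD below zero, with starting fluorescence score within 5 deviations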;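 also: channel opened by trigger with iodide after compound preincubation; score built on the fluorescence ratio of max minus min over baseline; more negative score means more quench and so TMEM16A activation or potentiation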
# TMEM16A reconf: TMEM16A chloride channel inhibitors, confirmation, cell-based, re-confirmation | shares compounds with TMEM16A inh | HEK293 TMEM16A/YFP-H148Q, iodide quench fluorescence; ionomycin added to raise cell calcium | inhibition, % at 10 µM | 2,300 tested, 39% active;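 active = mean duplicate percent inhibition, scaled so buffer wells are 0 and the reference blocker 100, over three buffer SD above buffer mean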
# TMEM16A Ca cntr: calcium mobilization in TMEM16A/YFP HEK293 cells, confirmation, counter-screen for TMEM16A inhibitor project. shares compounds with TMEM16A inh. Fluo4 calcium mobilization. calcium response (% of ionomycin), % at 10 µM. 2,300 tested, 2% active. AID 652231, 2013;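 active = duplicate-averaged calcium signal over 20% of the ionomycin maximum, relative to buffer baseline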;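 also: each well's signal is peak minus trough fluorescence divided by its pre-addition baseline; 0% = buffer wells and 100% = ionomycin wells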
# Parental YFP cnt: iodide YFP quench changes in parental YFP-HEK293, counter-screen for TMEM16A inhibitor project, cell-based. shares compounds with TMEM16A inh. ionomycin. YFP ratio F(max-min)/F0 at 10 µM. 2,300 tested, under 10 active;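 active = yellow fluorescent protein signal ratio exceeding the buffer control mean by over 5 SD of those controls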;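 also: ratio is mean of duplicate wells from kinetic YFP trace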
# ClC-1 inh: ClC-1 chloride channel inhibition, selectivity assay for TMEM16A inhibitor project, cell-based, voltage-dependent ClC-1 | shares compounds with TMEM16A inh | CHO ClC-1-YFP, iodide influx fluorescence quench; iodide control reads 0, buffer control 100 | ratio percent, % at 10 µM | 2,300 tested, under 10 active;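 active = duplicate-mean ratio percent above the mean of iodide-only control wells, which defines zero, plus 5 of their SD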;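 also: higher percent means stronger block of ClC-1 iodide influx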
# Target sequence (P35524 whole entry, looked up): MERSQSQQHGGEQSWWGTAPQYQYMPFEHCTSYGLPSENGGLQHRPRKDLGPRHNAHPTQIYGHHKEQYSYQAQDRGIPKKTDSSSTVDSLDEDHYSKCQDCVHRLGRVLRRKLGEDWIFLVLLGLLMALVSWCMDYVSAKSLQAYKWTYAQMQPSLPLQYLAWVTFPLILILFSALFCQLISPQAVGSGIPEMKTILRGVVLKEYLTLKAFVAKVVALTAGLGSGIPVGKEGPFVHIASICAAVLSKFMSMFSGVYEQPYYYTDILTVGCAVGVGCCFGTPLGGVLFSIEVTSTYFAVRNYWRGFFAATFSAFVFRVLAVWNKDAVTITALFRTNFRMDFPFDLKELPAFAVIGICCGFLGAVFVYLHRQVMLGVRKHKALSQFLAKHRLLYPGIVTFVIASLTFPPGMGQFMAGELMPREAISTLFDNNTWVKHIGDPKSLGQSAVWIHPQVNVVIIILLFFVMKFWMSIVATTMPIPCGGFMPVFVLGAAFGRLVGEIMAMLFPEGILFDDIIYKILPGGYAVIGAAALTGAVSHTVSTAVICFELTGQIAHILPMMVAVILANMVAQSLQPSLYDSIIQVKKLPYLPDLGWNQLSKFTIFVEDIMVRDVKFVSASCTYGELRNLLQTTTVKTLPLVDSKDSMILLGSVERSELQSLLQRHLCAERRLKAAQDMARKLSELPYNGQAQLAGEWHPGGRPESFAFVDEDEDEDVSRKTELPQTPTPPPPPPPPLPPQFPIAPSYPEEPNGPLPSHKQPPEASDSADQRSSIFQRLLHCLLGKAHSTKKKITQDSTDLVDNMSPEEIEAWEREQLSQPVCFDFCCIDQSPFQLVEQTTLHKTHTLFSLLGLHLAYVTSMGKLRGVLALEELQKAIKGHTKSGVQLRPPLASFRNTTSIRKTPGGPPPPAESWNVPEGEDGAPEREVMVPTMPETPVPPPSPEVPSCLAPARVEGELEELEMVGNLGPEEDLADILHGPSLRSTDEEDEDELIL
# * hit, by the source's call; i = inactive; · = no result shown. This is a sample that favours compounds with a hit; in the whole collection about 1.3% have one here.
SMILES,DAGLB inhibitor,MT1-MMP act inh,TMEM16A inh,ANO1 activ,TMEM16A reconf,TMEM16A Ca cntr,Parental YFP cnt,ClC-1 inh
Cc1ccc(C(=O)Nc2ncc([N+](=O)[O-])s2)cc1,3.9,-3.2,25*,i,50.5%*,i,-0.98,-27.0
O=C(CSc1nc2ccccc2c(=O)n1Cc1ccco1)c1ccccc1,-1.9,-15.4,i,i,·,·,·,·
CN(C)c1ccc(-c2csc(C(C)(O)c3ccccc3)n2)cc1 (stereo not given),·,-5.7,·,·,·,·,·,·
Cc1sc2ncnc(N3CCN(S(=O)(=O)c4ccc(Br)cc4)CC3)c2c1C,0.4,-14.4,25*,i,30.0%*,i,-0.99,-23.0
Cc1ccc2nc(SCC(=O)N3CCC(Cc4ccccc4)CC3)nc(=O)n2c1,0.2,-1.8,100*,i,16.5%*,i,-1.09,-1.0
CCCCC[C@@H]1C=C(C(=O)O)[C@H](c2ccc(OC)c(OC)c2)N1S(=O)(=O)c1ccc(C)cc1,2.3,6.2,·,·,·,·,·,·
C[C@H](CO)N1C[C@H](C)[C@@H](CN(C)C(=O)Nc2ccc(F)cc2)Oc2ncc(-c3ccc(F)cc3)cc2C1=O,-1.5,2.1,·,·,·,·,·,·
Fc1ccc(NC(=S)Nc2ccccc2OC(F)F)cc1Cl,-0.3,0.1,100*,i,63.0%*,i,-1.43,-29.5
CC(=O)c1c(COC(=O)c2ccc(C)cc2)nc2ccccc2[n+]1[O-],·,1.2,i,i,·,·,·,·
CN(C)c1ccc(-c2c(-c3ccc4c(c3)OCO4)noc2-c2ccsc2)cn1,-11.6,-6.9,i,i,·,·,·,·
COCCN1C[C@@H](CO)O[C@@H](n2cnc3c(N4CCN(CCO)CC4)ncnc32)C1,·,1.5,·,·,·,·,·,·
Cc1cccc(S(=O)(=O)C(C#N)c2nc3ccccc3nc2N2CCOCC2)c1 (stereo not given),4.3,-3.1,100*,i,i,i,-1.03,-14.0
CCOc1ccc(/C=N/NC(=O)c2ccccc2O)cc1CN1CC2CC(C1)c1cccc(=O)n1C2 (stereo not given),-1.0,-3.4,·,i,·,·,·,·
Cc1[nH]n(-c2ccc(Br)cc2)c(=O)c1/C=N/NC(=O)c1ccccc1,1.4,2.7,100*,i,21.0%*,i,-0.782,-18.0
CCCNC(=O)C1(C)CCCN(C(=O)c2cccc(C#N)c2)C1 (stereo not given),·,2.1,·,·,·,·,·,·
COc1ccc(CN2C(=O)CCCC2(C)c2nc3ccccc3[nH]2)cc1 (stereo not given),·,2.3,·,·,·,·,·,·
Cc1cccc(OCCCSc2nc3ccccc3[nH]2)c1,-3.2,8.4,100*,i,17.0%*,i,-1.12,-8.5
CCN(c1ccccc1)S(=O)(=O)c1cc(NC(=O)COC(=O)C2CC2)ccc1Cl,-1.5,2.1,100*,i,i,i,-0.895,-3.5
Cc1ccc(-c2nnc(N3CCN(c4ccccn4)CC3)c3ccccc23)cc1,1.8,-13.8,25*,i,27.5%*,i,-0.99,-17.0
COc1ccc([C@H]2C[C@@H](O)[C@H](n3cc(COC(=O)c4ccccc4)nn3)CN2C(=O)c2cccs2)cc1,0.2,2.8,·,·,·,·,·,·
N#Cc1c(NC(=O)CSc2nnnn2C2CCCCC2)sc2c1CCCC2,1.3,2.1,25*,i,i,i,-1.15,-8.5
COc1cc2ccccc2cc1C(=O)N(CCN(C)C)c1nc2ccc(Br)cc2s1,-5.3,-5.1,i,i,·,·,·,·
CC(=O)Nc1ccc(NS(=O)(=O)c2ccc(Cl)s2)cc1,-0.7,1.8,i,i,·,·,·,·
CC(=O)Nc1ccc(S(=O)(=O)NNC(=O)COc2ccc(Cl)cc2Cl)cc1,4.0,7.1,i,i,·,·,·,·
CN(C)S(=O)(=O)c1cc(NC(=O)COC(=O)C2COc3ccccc3O2)ccc1Cl (stereo not given),-2.4,1.5,i,i,·,·,·,·
SMILES,DAGLB inhibitor,MT1-MMP act inh,TMEM16A inh,ANO1 activ,TMEM16A reconf,TMEM16A Ca cntr,Parental YFP cnt,ClC-1 inh
CC(=O)COC(=O)C1=NN(c2ccccc2)C(=O)CC1,0.5,-0.3,i,i,·,·,·,·
CSc1cccc(NC(=O)/C=C/c2ccc(Cl)cc2)c1,-5.5,5.4,100*,i,62.5%*,i,-1.04,-7.5
O=C(NCc1ccccc1CN1CCCC1)C1CCN(C(=O)c2ccc(Cl)cc2)CC1,-0.1,6.0,·,·,·,·,·,·
CCCCNC(=S)NC(=O)c1ccc([N+](=O)[O-])cc1,-13.2,3.2,i,i,·,·,·,·
Cc1sc2nc(SCc3ccc(C(=O)O)cc3)n(Cc3ccco3)c(=O)c2c1C,5.0,2.2,25*,i,30.5%*,i,-1.01,-24.5
Cc1ccc(S(=O)(=O)N(C)c2ccc(C(=O)N(C)Cc3nc4ccccc4c(=O)[nH]3)cc2)cc1,2.3,1.4,·,i,·,·,·,·
Cc1ccc(OCc2ccc(C(=O)N3CCCC3)o2)cc1C,-3.0,1.4,25*,i,i,i,-1.23,-14.5
CCOC(=O)c1c(NC(=O)CSc2nnc(N)s2)sc(C)c1-c1ccc(C)cc1,5.3,1.7,25*,i,i,i,-1.15,-13.0
CCN(c1ccccc1)S(=O)(=O)c1cc(NC(=O)Nc2ccccc2C#N)ccc1Cl,0.2,-1.6,25*,i,i,i,-1.01,-6.0
COc1ccc(S(=O)(=O)Nc2ccccc2C(F)(F)F)cc1,0.2,-1.2,100*,i,i,i,-1.17,-9.0
COc1ccc(C(=O)Nc2ccc(Cl)c(S(=O)(=O)Nc3ccccc3OC)c2)cc1,-3.1,-13.6,i,i,·,·,·,·
C=C(C)C1Cc2c(C)nn(-c3cccc4ccccc34)c2C1 (stereo not given),-12.5,-5.7,25*,i,46.0%*,i,-0.912,-9.0
Cc1cccc(OCCCCc2c(C)n[nH]c2C)c1C,-3.4,-9.4,100*,i,i,i,-1.06,-16.0
